From ChEMBL document CHEMBL4680083, “Identification of Tricyclic Agonists of Sphingosine-1-phosphate Receptor 1 (S1P) Employing Ligand-Based Drug Design” (J Med Chem, 2016)

How the values were obtained:
Rattus norvegicus [1] = assay: Reduction in circulating lymphocytes count in Lewis rat blood at 1 mg/kg, po measured at 4 hrs by hematology analyzer based analysis; assay type: functional; design: scale not given: the % may be the effect or the level left
Outline: (§1)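 Lewis rats were given an oral dose as a solution or suspension in PEG300, with controls receiving vehicle only. Blood was taken by retro-orbital bleeding under isoflurane at 4 and 24 h. Lymphocytes were counted on a hematology analyzer. Reduction is relative to the vehicle group, averaged over the animals in each group (n = 3−4).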

[2] = Plasma concentration in Lewis rat at 1 mg/kg, po measured at 4 hr; assay type: ADME, organism-based; details: for concentration at 4 h: Lewis, plasma
Outline: (§2)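 Lewis rats received a single oral 1.0 mg/kg dose as solution or suspension in PEG300. Blood was drawn retro-orbitally under isoflurane at 4 h and 24 h, within the blood lymphocyte reduction study. n = 3−4 per group, group mean reported.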

Rattus norvegicus [3] = assay: Reduction in circulating lymphocytes count in Lewis rat blood at 1 mg/kg, po measured at 24 hrs by hematology analyzer based analysis; assay type: functional; design: scale not given: the % may be the effect or the level left; outline: as §1
[4] = Plasma concentration in Lewis rat at 1 mg/kg, po measured at 24 hrs; assay type: ADME, organism-based; details: for concentration at 24 h: Lewis, plasma; for concentration / Cp: in vivo, 1 mg/kg, 24 h; for Cp: BLD = below limit of detection; outline: as §2
[5] = Ratio of plasma concentration in Lewis rat at 1 mg/kg, po measured at 4 hrs to plasma concentration in Lewis rat at 1 mg/kg, po measured at 24 hrs; assay type: ADME, organism-based; details: in vivo
[6] = biological target: Sphingosine 1-phosphate receptor 1 (Homo sapiens, UniProt P21453); assay: Agonist activity at human S1P1 expressed in CHO cell membranes assessed as stimulation of [35S]-GTPgamma-S binding measured after 45 mins by liquid scintillation counting method; design: species or system Cell membrane
Outline: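 S1P1/CHO cell membranes at 3 μg protein/well with 3-fold compound dilutions. [35S]GTPγS 0.2 nM final, 45 min at room temperature. Filter-plate capture, water washes, scintillation counting. EC50 taken at 50% of each compound's own Ymax.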

[7] = biological target: Sphingosine 1-phosphate receptor 3 (Homo sapiens, UniProt Q99500); assay: Agonist activity at human S1P3 expressed in CHO cell membranes assessed as stimulation of [35S]-GTPgamma-S binding measured after 45 mins by liquid scintillation counting method; design: species or system Cell membrane
[8] = Selectivity index, ratio of EC50 for agonist activity at human S1P3 expressed in CHO cell membranes to EC50 for agonist activity at human S1P1 expressed in CHO cell membranes; assay type: cell-based

Chain of Sphingosine 1-phosphate receptor 3 (Q99500 whole entry): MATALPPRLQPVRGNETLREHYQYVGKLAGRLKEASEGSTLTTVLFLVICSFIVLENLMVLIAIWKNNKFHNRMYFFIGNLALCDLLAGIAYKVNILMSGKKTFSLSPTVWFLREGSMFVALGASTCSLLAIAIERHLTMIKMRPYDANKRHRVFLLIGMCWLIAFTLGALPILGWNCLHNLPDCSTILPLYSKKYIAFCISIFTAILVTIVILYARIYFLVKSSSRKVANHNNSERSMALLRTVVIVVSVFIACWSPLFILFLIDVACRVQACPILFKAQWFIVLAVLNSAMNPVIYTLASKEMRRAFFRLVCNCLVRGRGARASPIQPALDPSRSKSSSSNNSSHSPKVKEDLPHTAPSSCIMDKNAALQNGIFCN
Chain of Sphingosine 1-phosphate receptor 1 (P21453 whole entry): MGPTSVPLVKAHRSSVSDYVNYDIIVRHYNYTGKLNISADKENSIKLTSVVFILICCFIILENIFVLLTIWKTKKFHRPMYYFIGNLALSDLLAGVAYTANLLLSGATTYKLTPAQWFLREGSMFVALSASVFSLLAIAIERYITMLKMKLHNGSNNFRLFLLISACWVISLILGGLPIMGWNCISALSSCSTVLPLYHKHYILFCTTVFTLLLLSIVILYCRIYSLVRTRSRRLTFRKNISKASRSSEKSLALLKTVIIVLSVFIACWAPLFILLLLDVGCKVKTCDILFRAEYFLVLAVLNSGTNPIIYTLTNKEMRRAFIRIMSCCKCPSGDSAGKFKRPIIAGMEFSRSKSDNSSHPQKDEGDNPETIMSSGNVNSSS

Row | Compound | concentration at 4 h [2] | concentration at 24 h [4] | Ratio [5] | EC50 [6] | EC50 [7] | Activity (Rattus norvegicus [1]) | Activity (Rattus norvegicus [3]) | Ratio EC50 [8] | further results
1 | O=C(O)C1CN(Cc2ccc(-c3noc(-c4onc(-c5ccccc5)c4C(F)(F)F)n3)cc2)C1 | 2100 nM | 700 nM | 3 | – | – | 78% | 91% | – | –
2 | CC(C)Oc1ccc(-c2onc3c2CCc2cc(CN4CC(C(=O)O)C4)ccc2-3)cc1C#N | – | – | – | 4.6 nM | > 63000 nM | -5% | 12% | > 14000 | Cp ([2]; in vivo, 1 mg/kg, 4 h, BLD = below limit of detection): Bld; Cp [4]: Bld
3 | O=C(O)C1CN(Cc2ccc3c(c2)CCc2c-3n[nH]c2-c2onc(-c3ccccc3)c2C(F)(F)F)C1 | – | – | – | 190 nM | > 63000 nM | – | – | > 330 | –
4 | O=C(O)[C@H]1CCCN(CC(O)c2ccc3c(c2)CCc2c-3noc2-c2noc(-c3ccccc3)c2C(F)(F)F)C1 (stereo in doubt; 76) [listing 1 of 2 here] | – | – | 7 | 26 nM | 16000 nM | – | – | – | Activity (Rattus norvegicus [1]; 1 mg/kg, 4 h): 28%; Activity (Rattus norvegicus [3]; 1 mg/kg, 24 h): 20%; concentration [4]: 21 nM
5 | O=C(O)C1CN(Cc2ccc3c(n2)CCc2c(-c4noc(-c5ccccc5)c4C(F)(F)F)noc2-3)C1 | 460 nM | 47 nM | 10 | 17 nM | > 63000 nM | 76% | 32% | > 3700 | –
6 | CS(=O)(=O)CCNC(=O)C(O)c1ccc2c(c1)CCc1c-2noc1-c1noc(-c2ccccc2)c1C(F)(F)F (stereo in doubt; 78) [listing 1 of 2 here] | – | – | – | – | – | – | – | 3900 | –
7 | O=C(O)[C@H]1CCCN(CC(O)c2ccc3c(c2)CCc2c-3noc2-c2noc(-c3ccccc3)c2C(F)(F)F)C1 (stereo in doubt; 75) [listing 1 of 2 here] | – | – | – | – | – | – | – | 62000 | –
8 | CS(=O)(=O)CCNC(=O)C(O)c1ccc2c(c1)CCc1c-2noc1-c1noc(-c2ccccc2)c1C(F)(F)F (stereo in doubt; 77) [listing 1 of 2 here] | – | – | – | 200 nM | 18000 nM | – | – | – | –
9 | CC(C)Oc1ccc(-c2onc3c2CCc2cc(CN4CC(C(=O)O)C4)ccc2-3)c(C(F)(F)F)c1 | – | – | – | 24 nM | 11000 nM | – | – | 460 | –
10 | Cn1nc2c(c1-c1noc(-c3ccccc3)c1C(F)(F)F)CCc1cc(CN3CC(C(=O)O)C3)ccc1-2 | – | – | – | 380 nM | > 63000 nM | – | – | > 170 | –
11 | O=C(O)C1CN(Cc2ccc3c(c2)Cc2c-3noc2-c2noc(-c3ccccc3)c2C(F)(F)F)C1 | 21 nM | – | – | 6.8 nM | 32000 nM | 14% | 3% | 4700 | Cp [4]: Bld
12 | O=C(O)C1CN(Cc2ccc3c(c2)CCCc2c(-c4noc(-c5ccccc5)c4C(F)(F)F)noc2-3)C1 | – | – | – | 31 nM | 12000 nM | – | – | 390 | –
13 | O=C(O)C1CN(Cc2ccc3c(c2)CCc2c-3noc2-c2cccc(C(F)(F)F)c2)C1 | – | – | – | 310 nM | > 63000 nM | – | – | > 200 | –
14 | Cn1nc(-c2noc(-c3ccccc3)c2C(F)(F)F)c2c1-c1ccc(CN3CC(C(=O)O)C3)cc1CC2 | – | – | – | 21 nM | > 63000 nM | – | – | > 3000 | –
15 | O=C(O)[C@H]1CCCN(CC(O)c2ccc3c(c2)CCc2c-3noc2-c2noc(-c3ccccc3)c2C(F)(F)F)C1 (stereo in doubt; 76) [listing 2 of 2 here] | – | – | – | – | – | – | – | 620 | –
16 | O=C(O)C1CN(Cc2ccc3c(c2)OCCc2c(-c4noc(-c5ccccc5)c4C(F)(F)F)noc2-3)C1 | – | – | – | 33 nM | 1600 nM | – | – | 48 | –
17 | O=C(O)C[C@H]1CCCN(CC(O)c2ccc3c(c2)CCc2c-3noc2-c2noc(-c3ccccc3)c2C(F)(F)F)C1 (stereo in doubt; 73) [listing 2 of 2 here] | – | – | – | – | – | – | – | 1900 | –
18 | CS(=O)(=O)CCNC(=O)C(O)c1ccc2c(c1)CCc1c-2noc1-c1noc(-c2ccccc2)c1C(F)(F)F (stereo in doubt; 77) [listing 2 of 2 here] | – | – | – | – | – | – | – | 90 | –
19 | O=C(O)C[C@H]1CCCN(CC(O)c2ccc3c(c2)CCc2c-3noc2-c2noc(-c3ccccc3)c2C(F)(F)F)C1 (stereo in doubt; 74) [listing 2 of 2 here] | – | – | – | – | – | – | – | 5200 | –
20 | O=C1NC(=O)C2(CN(Cc3ccc4c(c3)CCc3c-4noc3-c3noc(-c4ccccc4)c3C(F)(F)F)C2)N1 | – | – | – | 51 nM | 23000 nM | – | – | 450 | –

Continued, in another order:

Row | concentration at 4 h [2] | concentration at 24 h [4] | Ratio [5] | EC50 [6] | EC50 [7] | Compound | Activity (Rattus norvegicus [1]) | Activity (Rattus norvegicus [3]) | Ratio EC50 [8] | further results
21 | 190 nM | 4 nM | 48 | 1.3 nM | 1300 nM | CC1(c2onc(-c3onc4c3CCc3cc(CN5CC(C(=O)O)C5)ccc3-4)c2C(F)(F)F)CC1 | 85% | 34% | 1000 | –
22 | 110 nM | 50 nM | 2 | 1.3 nM | 2800 nM | CC(C)Cc1ccc(-c2onc3c2CCc2cc(CN4CC(C(=O)O)C4)ccc2-3)cc1C(F)(F)F | 74% | 76% | 2200 | –
23 | – | – | 1 | 4 nM | 7400 nM | O=C(O)C[C@H]1CCCN(CC(O)c2ccc3c(c2)CCc2c-3noc2-c2noc(-c3ccccc3)c2C(F)(F)F)C1 (stereo in doubt; 73) [listing 1 of 2 here] | 70% | – | – | concentration ([2]; in vivo, 1 mg/kg, 4 h): 190 nM; Activity (Rattus norvegicus [3]; 1 mg/kg, 24 h): 72%; concentration [4]: 160 nM
24 | 190 nM | 4 nM | 48 | 0.87 nM | 1200 nM | Cc1cc2c(cc1CN1CC(C(=O)O)C1)CCc1c-2noc1-c1noc(-c2ccccc2)c1C(F)(F)F | 85% | 34% | 1400 | –
25 | 230 nM | 84 nM | 3 | 2.4 nM | 12000 nM | O=C(O)C1CN(Cc2ccc3c(c2)CCc2nc(-c4onc(-c5ccccc5)c4C(F)(F)F)sc2-3)C1 | 80% | 85% | 5000 | –
26 | 68 nM | 17 nM | 4 | 0.98 nM | 2100 nM | O=C(O)C1CN(Cc2ccc3c(c2)CCc2c-3noc2-c2ccc(C3CCCCC3)c(C(F)(F)F)c2)C1 | 35% | 32% | 2100 | –
27 | 120 nM | 1 nM | 120 | 1 nM | 1300 nM | O=C(O)C1CN(Cc2ccc3c(c2)CCc2c-3noc2-c2onc(-c3ccccn3)c2C(F)(F)F)C1 | 82% | 69% | 1300 | –
28 | – | – | – | 1.6 nM | > 63000 nM | CN1Cc2c(noc2-c2onc(-c3ccccc3)c2C(F)(F)F)-c2ccc(CN3CC(C(=O)O)C3)cc21 | – | – | > 39000 | –
29 | 160 nM | 43 nM | 4 | 0.48 nM | 1900 nM | O=C(O)C1CN(Cc2ccc3c(c2)CCc2c-3noc2-c2noc(-c3ccccc3)c2C(F)(F)F)C1 | 83% | 87% | 4000 | –
30 | 190 nM | 32 nM | 6 | 0.58 nM | 4600 nM | O=C(O)C1CN(Cc2ccc3c(c2)CCc2c-3noc2-c2snc(-c3ccccc3)c2C(F)(F)F)C1 | 74% | 69% | 7900 | –
31 | 28 nM | 5 nM | 6 | 1.5 nM | 26000 nM | CC(C)Oc1ccc(-c2onc3c2CCc2cc(CN4CC(C(=O)O)C4)ccc2-3)cc1C(F)(F)F | 57% | 21% | 17000 | –
32 | 190 nM | 26 nM | – | 1.6 nM | 6200 nM | CS(=O)(=O)CCNC(=O)C(O)c1ccc2c(c1)CCc1c-2noc1-c1noc(-c2ccccc2)c1C(F)(F)F (stereo in doubt; 78) [listing 2 of 2 here] | 50% | 43% | – | –
33 | – | – | – | 1.6 nM | 14000 nM | CCOc1ccc(-c2onc3c2CCc2cc(CN4CC(C(=O)O)C4)ccc2-3)cc1OCC | – | – | 8800 | –
34 | – | – | 4 | 0.33 nM | 1700 nM | O=C(O)C[C@H]1CCCN(CC(O)c2ccc3c(c2)CCc2c-3noc2-c2noc(-c3ccccc3)c2C(F)(F)F)C1 (stereo in doubt; 74) [listing 1 of 2 here] | – | – | – | concentration ([2]; in vivo, 1 mg/kg, 4 h): 93 nM; Activity (Rattus norvegicus [3]; 1 mg/kg, 24 h): 87%; concentration [4]: 32 nM
35 | 140 nM | – | 3 | 0.21 nM | 13000 nM | O=C(O)[C@H]1CCCN(CC(O)c2ccc3c(c2)CCc2c-3noc2-c2noc(-c3ccccc3)c2C(F)(F)F)C1 (stereo in doubt; 75) [listing 2 of 2 here] | – | – | – | Activity (Rattus norvegicus [1]; 1 mg/kg, 4 h): 76%; Activity (Rattus norvegicus [3]; 1 mg/kg, 24 h): 76%; concentration [4]: 49 nM
